According to ChEMBL document CHEMBL3862003, “Development of Selective CBP/P300 Benzoxazepine Bromodomain Inhibitors” (J Med Chem, 2016):

Assays:
[1] = target: CREB-binding protein/Histone acetyltransferase p300 (Homo sapiens, UniProt Q09472+Q92793); test: Inhibition of human CBP/P300 expressed in Escherichia coli BL21(DE3)-R3 assessed as change in melting temperature at 10 uM by SYPRO orange dye-based differential scanning fluorimetry
In short: (§1)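 Thermal shift with protein at 2 μM final in 10 mM HEPES pH 7.5, 500 mM NaCl, compound at 10 μM final. SYPRO Orange at 1:1000, excitation 465 nm, emission 590 nm. Heated 25 to 96 °C at 3 °C per minute, with fluorescence read at each step.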

[2] = target: Bromodomain-containing protein 4 (Homo sapiens, UniProt O60885); test: Inhibition of human BRD4 bromodomain 1 expressed in Escherichia coli BL21(DE3)-R3-pRARE2 assessed as change in melting temperature at 10 uM by SYPRO orange dye-based differential scanning fluorimetry; in short: as §1

Sequence of CREB-binding protein/Histone acetyltransferase p300 (Q09472 whole entry, looked up): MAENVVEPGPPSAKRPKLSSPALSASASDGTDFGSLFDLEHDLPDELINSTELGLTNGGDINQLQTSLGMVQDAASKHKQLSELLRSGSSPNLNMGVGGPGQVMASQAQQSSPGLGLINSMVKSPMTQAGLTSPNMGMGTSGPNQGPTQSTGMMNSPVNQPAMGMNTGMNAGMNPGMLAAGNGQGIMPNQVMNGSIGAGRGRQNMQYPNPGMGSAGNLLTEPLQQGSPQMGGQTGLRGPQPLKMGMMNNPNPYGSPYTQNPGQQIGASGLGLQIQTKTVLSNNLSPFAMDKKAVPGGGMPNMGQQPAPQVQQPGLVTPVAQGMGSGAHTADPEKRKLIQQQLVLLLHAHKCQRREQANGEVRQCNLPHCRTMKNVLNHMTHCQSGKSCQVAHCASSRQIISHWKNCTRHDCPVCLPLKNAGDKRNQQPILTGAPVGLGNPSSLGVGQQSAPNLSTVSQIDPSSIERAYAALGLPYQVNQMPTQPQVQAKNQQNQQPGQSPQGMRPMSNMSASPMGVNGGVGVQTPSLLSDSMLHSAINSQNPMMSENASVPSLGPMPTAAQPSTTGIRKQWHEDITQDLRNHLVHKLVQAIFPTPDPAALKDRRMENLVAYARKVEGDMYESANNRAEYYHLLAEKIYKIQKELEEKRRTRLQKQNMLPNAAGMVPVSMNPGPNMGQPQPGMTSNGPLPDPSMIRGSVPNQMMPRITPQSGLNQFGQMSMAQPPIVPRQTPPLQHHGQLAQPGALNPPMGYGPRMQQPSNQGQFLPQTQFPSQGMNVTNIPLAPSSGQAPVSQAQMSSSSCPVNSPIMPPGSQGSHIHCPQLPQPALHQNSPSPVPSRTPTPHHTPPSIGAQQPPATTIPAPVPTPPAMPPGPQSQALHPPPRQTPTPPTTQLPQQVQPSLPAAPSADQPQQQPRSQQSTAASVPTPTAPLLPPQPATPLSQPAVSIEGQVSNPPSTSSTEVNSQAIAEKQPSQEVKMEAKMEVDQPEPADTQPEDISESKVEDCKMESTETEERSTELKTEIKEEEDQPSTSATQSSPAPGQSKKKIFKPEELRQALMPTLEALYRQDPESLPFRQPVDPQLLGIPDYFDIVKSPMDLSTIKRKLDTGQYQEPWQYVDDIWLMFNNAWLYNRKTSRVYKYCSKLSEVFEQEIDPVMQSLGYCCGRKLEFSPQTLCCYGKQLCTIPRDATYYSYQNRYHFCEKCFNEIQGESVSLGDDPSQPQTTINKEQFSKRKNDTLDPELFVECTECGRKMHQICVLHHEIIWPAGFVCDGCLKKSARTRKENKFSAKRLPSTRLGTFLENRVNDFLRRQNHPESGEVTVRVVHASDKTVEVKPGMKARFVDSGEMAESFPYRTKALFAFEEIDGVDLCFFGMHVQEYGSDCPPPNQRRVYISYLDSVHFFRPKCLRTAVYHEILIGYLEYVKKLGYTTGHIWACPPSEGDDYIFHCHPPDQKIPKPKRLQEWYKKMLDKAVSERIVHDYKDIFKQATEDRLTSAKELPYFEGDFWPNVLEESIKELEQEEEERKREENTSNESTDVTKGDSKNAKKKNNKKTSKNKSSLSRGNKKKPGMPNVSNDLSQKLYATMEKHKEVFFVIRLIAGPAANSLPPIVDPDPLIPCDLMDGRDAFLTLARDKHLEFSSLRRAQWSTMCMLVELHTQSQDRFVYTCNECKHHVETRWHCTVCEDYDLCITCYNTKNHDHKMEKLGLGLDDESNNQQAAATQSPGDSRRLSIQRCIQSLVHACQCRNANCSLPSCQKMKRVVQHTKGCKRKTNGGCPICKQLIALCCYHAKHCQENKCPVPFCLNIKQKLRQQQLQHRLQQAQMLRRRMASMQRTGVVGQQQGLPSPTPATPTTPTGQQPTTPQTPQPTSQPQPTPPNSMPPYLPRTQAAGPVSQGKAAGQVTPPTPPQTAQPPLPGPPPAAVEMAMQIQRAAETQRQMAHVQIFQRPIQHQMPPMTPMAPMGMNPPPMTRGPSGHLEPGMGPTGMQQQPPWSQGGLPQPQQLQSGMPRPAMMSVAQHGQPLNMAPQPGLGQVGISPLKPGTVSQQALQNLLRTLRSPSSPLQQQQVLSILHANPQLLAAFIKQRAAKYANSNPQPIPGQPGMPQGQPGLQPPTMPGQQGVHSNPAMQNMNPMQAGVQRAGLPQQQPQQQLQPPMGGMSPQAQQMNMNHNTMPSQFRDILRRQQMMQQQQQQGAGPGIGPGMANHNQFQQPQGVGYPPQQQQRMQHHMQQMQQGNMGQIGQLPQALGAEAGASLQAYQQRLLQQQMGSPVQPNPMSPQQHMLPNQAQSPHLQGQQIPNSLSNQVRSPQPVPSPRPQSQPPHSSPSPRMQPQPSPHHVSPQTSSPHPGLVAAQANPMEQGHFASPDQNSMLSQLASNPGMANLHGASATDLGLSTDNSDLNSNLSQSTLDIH
Sequence of CREB-binding protein/Histone acetyltransferase p300 (Q92793 whole entry, looked up): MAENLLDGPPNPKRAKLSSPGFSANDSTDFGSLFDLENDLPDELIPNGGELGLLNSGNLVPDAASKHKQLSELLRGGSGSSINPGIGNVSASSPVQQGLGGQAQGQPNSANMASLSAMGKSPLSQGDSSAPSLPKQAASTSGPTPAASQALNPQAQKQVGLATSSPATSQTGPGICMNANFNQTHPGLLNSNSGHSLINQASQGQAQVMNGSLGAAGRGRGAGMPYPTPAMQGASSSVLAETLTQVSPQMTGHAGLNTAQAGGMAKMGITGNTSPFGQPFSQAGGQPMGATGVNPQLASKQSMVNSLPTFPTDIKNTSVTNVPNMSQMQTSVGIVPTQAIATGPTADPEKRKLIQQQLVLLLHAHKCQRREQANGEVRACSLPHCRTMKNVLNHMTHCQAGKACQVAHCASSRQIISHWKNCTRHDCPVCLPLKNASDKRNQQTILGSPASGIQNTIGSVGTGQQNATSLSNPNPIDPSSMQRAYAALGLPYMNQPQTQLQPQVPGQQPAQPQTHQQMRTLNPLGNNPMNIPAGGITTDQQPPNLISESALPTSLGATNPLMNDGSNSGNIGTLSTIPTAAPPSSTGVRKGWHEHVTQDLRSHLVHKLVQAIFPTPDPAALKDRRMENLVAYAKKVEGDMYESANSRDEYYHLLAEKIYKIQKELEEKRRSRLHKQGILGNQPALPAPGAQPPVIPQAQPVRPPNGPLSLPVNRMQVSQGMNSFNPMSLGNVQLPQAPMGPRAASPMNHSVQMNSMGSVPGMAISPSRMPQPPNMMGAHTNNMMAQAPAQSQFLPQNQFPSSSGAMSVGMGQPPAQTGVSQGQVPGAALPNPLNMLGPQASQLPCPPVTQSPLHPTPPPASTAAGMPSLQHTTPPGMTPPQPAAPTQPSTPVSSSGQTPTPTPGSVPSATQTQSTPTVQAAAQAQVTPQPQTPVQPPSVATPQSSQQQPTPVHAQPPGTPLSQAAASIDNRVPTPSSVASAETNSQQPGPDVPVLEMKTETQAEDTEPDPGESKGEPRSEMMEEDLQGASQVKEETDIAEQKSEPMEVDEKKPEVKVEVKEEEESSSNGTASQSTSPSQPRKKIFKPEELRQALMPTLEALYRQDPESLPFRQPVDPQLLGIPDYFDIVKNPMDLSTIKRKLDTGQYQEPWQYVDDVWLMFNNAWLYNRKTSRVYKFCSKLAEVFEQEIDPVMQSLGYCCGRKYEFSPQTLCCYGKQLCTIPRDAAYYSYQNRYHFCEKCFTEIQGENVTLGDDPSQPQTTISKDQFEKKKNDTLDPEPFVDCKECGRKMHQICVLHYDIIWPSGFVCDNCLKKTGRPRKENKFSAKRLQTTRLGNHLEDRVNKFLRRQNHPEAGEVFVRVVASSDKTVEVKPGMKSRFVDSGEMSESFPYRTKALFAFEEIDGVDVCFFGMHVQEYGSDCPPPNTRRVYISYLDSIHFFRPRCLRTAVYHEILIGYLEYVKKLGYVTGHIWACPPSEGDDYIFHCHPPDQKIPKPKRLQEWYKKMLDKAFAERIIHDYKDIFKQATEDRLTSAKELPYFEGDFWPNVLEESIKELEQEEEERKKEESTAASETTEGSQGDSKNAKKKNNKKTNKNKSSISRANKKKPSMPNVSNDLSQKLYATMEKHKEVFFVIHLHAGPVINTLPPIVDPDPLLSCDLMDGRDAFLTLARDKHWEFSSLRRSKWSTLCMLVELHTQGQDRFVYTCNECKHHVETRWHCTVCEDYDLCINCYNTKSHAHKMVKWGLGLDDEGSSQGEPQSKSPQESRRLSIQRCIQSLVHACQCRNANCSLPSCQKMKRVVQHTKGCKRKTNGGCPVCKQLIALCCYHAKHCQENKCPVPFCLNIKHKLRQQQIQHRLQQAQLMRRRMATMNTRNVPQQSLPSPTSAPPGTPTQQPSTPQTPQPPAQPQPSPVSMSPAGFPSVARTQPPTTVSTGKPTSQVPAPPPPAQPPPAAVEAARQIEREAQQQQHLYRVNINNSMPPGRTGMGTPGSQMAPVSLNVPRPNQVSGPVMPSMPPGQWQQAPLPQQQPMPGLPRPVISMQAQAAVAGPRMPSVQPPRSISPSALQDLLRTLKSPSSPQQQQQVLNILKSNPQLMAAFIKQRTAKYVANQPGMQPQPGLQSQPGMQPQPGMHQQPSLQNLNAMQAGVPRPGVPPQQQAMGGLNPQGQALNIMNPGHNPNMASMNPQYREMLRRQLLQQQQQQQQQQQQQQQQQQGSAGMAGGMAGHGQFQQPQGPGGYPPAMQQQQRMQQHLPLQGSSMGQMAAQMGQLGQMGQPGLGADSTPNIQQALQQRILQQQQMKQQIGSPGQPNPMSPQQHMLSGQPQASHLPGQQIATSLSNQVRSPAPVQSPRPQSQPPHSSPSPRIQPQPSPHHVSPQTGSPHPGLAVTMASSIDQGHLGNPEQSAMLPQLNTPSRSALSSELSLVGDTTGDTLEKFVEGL

Compound | ΔTm [1] | ΔTm [2]
CCC(=O)N1CCOc2c(cc(-c3cc(Cl)ccc3OC)cc2OC)C1 | 3.4 °C | 0.2 °C
CCC(=O)N1CCOc2c(cc(-c3cc(OC)cc(OC)c3)cc2C(=O)OC)C1 | 5.4 °C | 0.5 °C
COc1cc(-c2c(OC)cccc2OC)cc2c1OCCN(C(=O)C(C)C)C2 | 0.6 °C | 0.2 °C
O=C(C1CC1)N1CCOc2c(cc(-c3cccc(Cl)c3)cc2OCc2ccsc2)C1 | 0.8 °C | 0 °C
CCC(=O)N1CCOc2c(cc(-c3cccc(Cl)c3)cc2OCC2CCCCO2)C1 (stereo not given) | 4.1 °C | -2 °C
COc1ccc(-c2cc3c(c(OCC4CCCN(C)C4)c2)OCCN(C(=O)C2CC2)C3)cc1OC (stereo not given) | 6.5 °C | 2.1 °C
CN1CCCC(COc2cc(-c3cccc(Cl)c3)cc3c2OCCN(C(=O)C2CC2)C3)C1 (stereo not given) | 4.4 °C | 1 °C
CCC(=O)N1CCOc2c(cc(-c3ccc(OC)c(OC)c3)cc2C(=O)O)C1 | 4.1 °C | 0.1 °C
CCC(=O)N1CCOc2c(cc(-c3ccc(OC)c(OC)c3)cc2OCC2CCCN(C)C2)C1 (stereo not given) | 7.8 °C | 2.1 °C
O=C(C1CC1)N1CCOc2c(cc(-c3cccc(Cl)c3)cc2OCC2CCCCO2)C1 (stereo not given) | 2.6 °C | -0.1 °C
CCS(=O)(=O)Nc1cc(-c2cc3c(c(OC)c2)OCCN(C(=O)C2CC2)C3)ccc1C | 4.6 °C | 3.6 °C
COc1cc(-c2ccnc(N)n2)cc2c1OCCN(C(=O)C1CC1)C2 | 0.3 °C | 0.6 °C
COc1cc(-c2ccc(C)cc2)cc2c1OCCN(C(=O)C(C)C)C2 | 0.7 °C | 0.8 °C
CCC(=O)N1CCOc2c(cc(-c3cc(OC)cc(OC)c3)cc2C(=O)N[C@@H]2CCCNC2)C1 | 6.8 °C | 0.6 °C
CCC(=O)N1CCOc2c(cc(-c3cccc(Cl)c3)cc2OC)C1 | 3.6 °C | 0.8 °C
COc1cc(-c2ccc(C#N)cc2)cc2c1OCCN(C(=O)C1CC1)C2 | 2.3 °C | 1.9 °C
COc1cc(-c2cc3ccccc3s2)cc2c1OCCN(C(=O)C1CC1)C2 | 1.5 °C | 1.8 °C
COc1cc(-c2cccc(Cl)c2)cc2c1OCCN(C(=O)C(C)C)C2 | 0.7 °C | 0.6 °C
COc1cccc(-c2cc3c(c(OC4CCN(C)C4)c2)OCCN(C(=O)C2CC2)C3)c1 (stereo not given) | 6.4 °C | 2.7 °C
CN1CCCC(COc2cc(-c3nc4ccccc4s3)cc3c2OCCN(C(=O)C2CC2)C3)C1 (stereo not given) | 4.2 °C | 1.7 °C
COc1cccc(-c2cc3c(c(OC)c2)OCCN(C(=O)C2CC2)C3)n1 | 1.4 °C | 0.6 °C
COc1cccc(-c2cc(O)c3c(c2)CN(C(=O)C2CC2)CCO3)c1 | 4.4 °C | 1.7 °C
COc1cc(C(C)=O)cc2c1OCCN(C(=O)C1CC1)C2 | 0.3 °C | 0.1 °C
COc1ccccc1-c1cc2c(c(OC)c1)OCCN(C(=O)C1CCC1)C2 | 0.5 °C | 0.9 °C
CCC(=O)N1CCOc2c(cc(-c3cccc(Cl)c3)cc2OCc2ccsc2)C1 | 1.8 °C | -0.2 °C
CCC(=O)N1CCOc2c(cc(-c3cc(OC)cc(OC)c3)cc2C(=O)N[C@H]2CCCNC2)C1 | 7.2 °C | 0.8 °C
COc1cc(OC)cc(-c2cc3c(c(OC)c2)OCCN(C(=O)C2CC2)C3)c1 | 6.7 °C | 4.5 °C

Compound | ΔTm [1] | ΔTm [2]
CCC(=O)N1CCOc2c(cc(-c3ccc(OC)c(OC)c3)cc2C(=O)OC)C1 | 4.7 °C | 1.8 °C
CCN(Cc1ccncc1)Cc1ccc2c(c1)CN(C(=O)C1CC1)CCO2 | -0.1 °C | 0.2 °C
COc1cc(-c2ccnc(Cl)c2Cl)cc2c1OCCN(C(=O)C1CC1)C2 | 1.7 °C | 1.1 °C
CCC(=O)N1CCOc2c(cc(-c3cc(OC)cc(OC)c3)cc2C(=O)NCCN2CCCCC2)C1 | 6.5 °C | 0.7 °C
COc1cc(-c2nc(C)cnc2C)cc2c1OCCN(C(=O)C1CC1)C2 | 0.6 °C | 0.1 °C
CCC(=O)N1CCOc2c(cc(-c3nc4ccccc4s3)cc2OC2CCOC2)C1 (stereo not given) | 3.9 °C | 0.8 °C
CCC(=O)N1CCOc2c(cc(-c3cc(OC)cc(OC)c3)cc2C(=O)NCCN(C)C)C1 | 4.4 °C | 0.2 °C
CCC(=O)N1CCOc2c(cc(-c3cccc(OC)c3)cc2OC)C1 | 5.4 °C | 1.5 °C
COc1cc(-c2csc(N)n2)cc2c1OCCN(C(=O)C1CC1)C2 | 2.1 °C | 1 °C
COc1cc(-c2ccc(N(C)C)cc2)cc2c1OCCN(C(=O)C1CC1)C2 | 3.3 °C | 2.1 °C
CC(C)C(=O)N1CCOc2c(cc(-c3cccc(Cl)c3)cc2OCC2CCCCO2)C1 (stereo not given) | 0.2 °C | 0 °C
CCC(=O)N1CCOc2c(cc(-c3cccc(OC)c3)cc2OCC2CCCN(C)C2)C1 (stereo not given) | 7.1 °C | 1.5 °C
COc1cc(-c2c(C)noc2C)cc2c1OCCN(C(=O)C1CC1)C2 | 4.9 °C | 4.1 °C
COc1cccc(-c2cc3c(c(OCCN(C)C)c2)OCCN(C(=O)C2CC2)C3)c1 | 4.3 °C | 0.7 °C
COc1cc(-c2ccc(C(C)=O)s2)cc2c1OCCN(C(=O)C1CC1)C2 | 2.3 °C | 2.7 °C
COc1ccc(Cl)cc1-c1cc2c(c(OC)c1)OCCN(C(=O)C1CCCO1)C2 (stereo not given) | 0 °C | 0 °C
COc1cc(-c2cccc(Cl)c2)cc2c1OCCN(C(C)=O)C2 | 2.2 °C | 0.6 °C
COc1cccc(-c2cc3c(c(OCC4CCN(C)C4)c2)OCCN(C(=O)C2CC2)C3)c1 (stereo not given) | 4.8 °C | 0.8 °C
COc1cc(-c2cc(C)c(OC)c(C)c2)cc2c1OCCN(C(=O)C1CC1)C2 | 4.5 °C | 2.6 °C
CCC(=O)N1CCOc2c(cc(-c3cc(OC)cc(OC)c3)cc2C(=O)O)C1 | 4.9 °C | 0.1 °C
CCC(CC)C(=O)N1CCOc2c(cc(-c3ccccc3OC)cc2OC)C1 | 0.1 °C | 0.8 °C
CCC(=O)N1CCOc2c(cc(-c3cc(OC)cc(OC)c3)cc2C(=O)NCCN(CC)CC)C1 | 5.7 °C | 0.4 °C
COCC(=O)N1CCOc2c(cc(-c3cccc(OC)c3)cc2OC)C1 | 0.3 °C | 0.3 °C
COc1cccc(-c2cc3c(c(OC)c2)OCCN(C(C)=O)C3)c1 | 2.6 °C | 0.7 °C
COc1cc(-c2ccc(SC)cc2)cc2c1OCCN(C(=O)C1CC1)C2 | 2.7 °C | 1.7 °C
COc1cccc(-c2cc3c(c(OCC4CCCN(C)C4)c2)OCCN(C(=O)C2CC2)C3)c1 (stereo not given) | 6 °C | 1.3 °C

More lines, now with the values ahead:

ΔTm [1] | ΔTm [2] | Compound
0.7 °C | 0.3 °C | CCC(=S)N1CCOc2c(cc(-c3ccc(OC)c(Cl)c3)cc2OC)C1
0.2 °C | -0.1 °C | COc1ccc(-c2cc3c(c(OC)c2)OCCN(C(=O)C(F)(F)F)C3)cc1Cl
3.5 °C | 2.6 °C | COc1cc(-c2ccc(F)c(F)c2)cc2c1OCCN(C(=O)C1CC1)C2
4.4 °C | -0.6 °C | COc1ccc(Cl)cc1-c1cc2c(c(OC)c1)OCCN(C(=O)C1CC1)C2
0.2 °C | 1.5 °C | COc1ccc(-c2cc3c(c(OC)c2)OCCN(C(=O)N(C)C)C3)cc1Cl
3 °C | 3.3 °C | COc1ccc(-c2cc3c(c(OC)c2)SCCN(C(=O)C2CC2)C3)cc1OC
3.4 °C | 2.6 °C | CNC(=S)N1CCOc2c(cc(-c3ccc(OC)c(Cl)c3)cc2OC)C1
4.1 °C | 2.2 °C | COc1cccc(-c2cc3c(c(OC)c2)OCCN(C(=O)C2CC2)C3)c1
3.3 °C | 1.4 °C | COc1cc(-c2ccc(C)cc2)cc2c1OCCN(C(=O)C1CC1)C2
3.3 °C | 2 °C | COc1cc(-c2cccc(Cl)c2)cc2c1OCCN(C(=O)C1CC1)C2
4.8 °C | 3 °C | COc1ccc(-c2cc3c(c(OC)c2)OCCN(C(=O)C2CC2)C3)cc1C
1.2 °C | 1.2 °C | COc1cccc(-c2cc3c(c(OC)c2)OCCN(C(=O)C2CCC2)C3)c1
2.7 °C | 2.2 °C | COc1cc(-c2ccc(Cl)c(Cl)c2)cc2c1OCCN(C(=O)C1CC1)C2
0.5 °C | 0.8 °C | COc1ccc(-c2cc3c(c(OC)c2)OCCN(C(=O)C(C)F)C3)cc1Cl (stereo not given)
-0.1 °C | 0.5 °C | COc1ccc(-c2cc3c(c(OC)c2)OCCN(C(=O)CC(F)(F)F)C3)cc1Cl
3.4 °C | 0.5 °C | COc1cc(-c2c(OC)cccc2OC)cc2c1OCCN(C(=O)C1CC1)C2
4.2 °C | 3.1 °C | CCC(=O)N1CCSc2c(cc(-c3ccc(OC)c(OC)c3)cc2OC)C1
4.6 °C | 3.2 °C | COc1ccc(-c2cc3c(c(OC)c2)OCCN(C(=O)C2CC2)C3)cc1OC
4.3 °C | 3.9 °C | COC(=O)N1CCOc2c(cc(-c3ccc(OC)c(Cl)c3)cc2OC)C1
4.4 °C | 3.3 °C | COc1ccc(-c2cc3c(c(OC)c2)OCCN(C(=O)C2CC2)C3)cc1Cl
0.9 °C | 0.6 °C | COc1ccc(Cl)cc1-c1cc2c(c(OC)c1)OCCN(C(=O)C1CCC1)C2
3.9 °C | 1.6 °C | COc1cc(-c2ccc3c(c2)OCO3)cc2c1OCCN(C(=O)C1CC1)C2
0.7 °C | 3.6 °C | COc1ccc(-c2cc3c(c(OC)c2)OCCN(C(N)=O)C3)cc1Cl
6 °C | 2.5 °C | CO/N=C/c1cc(-c2cc3c(c(OC)c2)OCCN(C(=O)C2CC2)C3)ccc1OC
2 °C | 1.4 °C | COc1ccc(-c2cc3c(c(OC)c2)SCCN(C(=O)C2CC2)C3)cc1Cl
6 °C | 2.5 °C | CCC(=O)N1CCOc2c(cc(-c3ccc(OC)c(Cl)c3)cc2OC)C1
0 °C | 1.4 °C | COc1ccc(-c2cc3c(c(OC)c2)OCCN(C(=O)CO)C3)cc1Cl
